Experimental data published in the EternaBench riboswitch data.

System: MS2 coat protein
Assay: apparent Kd, MS2 coat protein; higher = weaker binding; RNA-MaP array; FMN 200 µM where present
Procedure, shortened: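 Stalled E. coli RNA polymerase produced the designs on Illumina sequencing-chip clusters. SNAP-549-labelled MS2 coat protein was added from 0.7 or 1.5 nM, doubling to 3 µM, without and then with constant ligand, in 100 mM Tris-HCl pH 7.5, 80 mM KCl, 4 mM MgCl2, BSA, DTT, yeast tRNA and Tween-20. The apparent Kd is the median of filtered per-cluster fits of green signal normalised to red-channel RNA signal and control-cluster median Fmax.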

[1] = designed as: OFF switch for flavin mononucleotide, no ligand
[2] = ligand present: flavin mononucleotide, designed as: OFF switch for flavin mononucleotide
[3] = designed as: ON switch for flavin mononucleotide, no ligand
[4] = ligand present: flavin mononucleotide, designed as: ON switch for flavin mononucleotide

## UCACCUGCCGAGGAUAUGAACGUAUUGAAUUGAUUAGAAGGCGGCACAUGAGGAUCACCCAUGUCACUGCACGC
[1]
  apparent Kd: 11.7 nM
[2]
  apparent Kd: 11.5 nM

## UCACGGGACUAAGGAUAUACAUGAACUAUUAUUGUAGAAGGUAGAAUGUUAGAUUAUACACUAAACAUGAGGAUCACCCAUGUU
[1]
  apparent Kd: 21.1 nM
[2]
  apparent Kd: 19.6 nM

## UCACGGGAUUGAGGAUAUAUAUUAAUUUUUUUUAUAGAAGGCAAAAUGUUAGAUUAUUCACUAUACAUGAGGAUCACCCAUGUU
[2]
  apparent Kd: 22.7 nM

## UCAGAUGUACAUGAGGAUCACCCAUGUCAUAUGCCCGUGACACAGGAUAUCCAGGAUAGGCCAAAGGAGAAGGGUGAUCCGCGG
[3]
  apparent Kd: 103 nM
[4]
  apparent Kd: 158 nM

## UCAGGCUUCGAGAAGGACAUGAAUCGUAGCAUUGCUACGAUGAAUUAUACAUGAGGAUCACCCAUGUAGGAUAUCGGAGUCUGC
[2]
  apparent Kd: 6.34 nM

## UCAGGCUUCGAGAAGGACAUGAGGAUCACCCAUGUUAACAUGUAGCAGCCGUGAGGCUGCAUCAUGUAGGAUAUCGGAGUCUGC
[1]
  apparent Kd: 6.07 nM
[2]
  apparent Kd: 7.07 nM

## UCAUAAUAGAUCCUAUUUAUCUACAUGAGGAUCACCCAUGUGCAGGAUAUGCUAAAAUUAAAAUAGCAGAAGGGCAAUAUCAGC
[1]
  apparent Kd: 109 nM
[2]
  apparent Kd: 365 nM

## UCAUACGGUGAGGAUAUCUCCACUAAAGUGUGUAGAGAAGGCGCUACAUGAGGAUCACCCAUGUUUAUGGGCAG
[1]
  apparent Kd: 376 nM
[2]
  apparent Kd: 117 nM

## UCAUCAGCGGGCGGGUCGGUUGGACAUGAGGAUCACCCAUGUAGAAGGACCGGUGGACUCCGGCGGUAGGAUAUACAUUUGGUG
[1]
  apparent Kd: 16.1 nM
[2]
  apparent Kd: 26.3 nM

## UCAUGAUGGAAGAAGGGAGUCGUGCAUGACAACUCAGGAUAUUUCACAUGAGGAUCACCCAUGUCGAAGUAACAGUGUUGAUCA
[1]
  apparent Kd: 23.9 nM
[2]
  apparent Kd: 45.8 nM

## UCAUGUUAGCAGGAUAUGCUAUUUAUCUUUUAUGCAGAAGGGCUUACAUGAGGAUCACCCAUGUAUUAAGUCUU
[1]
  apparent Kd: 18.9 nM
[2]
  apparent Kd: 52.5 nM

## UCAUUAUAGAUCCAUUUUAACUACAUGAGGAUCACCCAUGUGCAGGAUAUCGAUUGUUUUACUUUCGAGAAGGGCAAAUACAGA
[1]
  apparent Kd: 78 nM
[2]
  apparent Kd: 202 nM

## UCAUUUAAUACAGGAUAUGUUAGUAUACAGUAGAUUGGUUAUUACAUAAUAACAGAAGGGUAGAACAUGAGGAUCACCCAUGUA
[3]
  apparent Kd: 265 nM
[4]
  apparent Kd: 96.2 nM

## UCAUUUUACACAGGAUAUAUUCAUAUACAGUUGUUUGGCUCUUACAUGUUAGUAGAAGGGUGCAACAUGAGGAUCACCCAUGUA
[3]
  apparent Kd: 279 nM
[4]
  apparent Kd: 274 nM

## UCCAAACUUGGACUUGGUGGUGCAUAGGAUAUCCUUGGACAUGAGGAUCACCCAUGUACAACUGUGGAGAAGGGUGCAGGGCCU
[3]
  apparent Kd: 427 nM
[4]
  apparent Kd: 91.3 nM

## UCCAAGCUAGGAUAUACCCAGGGUUUGUUCUCUAACAAAACACAUGAGGAUCACCCAUGUAGAAGGAGCCGGGA
[1]
  apparent Kd: 58.1 nM
[2]
  apparent Kd: 62.9 nM

## UCCAGACAUGAGGAUCACCCAUGUGAGGAUAUGAUGCGAUCGUCGAAAGACGAUAGCAUCAGAAGGCACGUAUG
[1]
  apparent Kd: 33.7 nM
[2]
  apparent Kd: 48.3 nM

## UCCUCACAUGAGGAUCACCCAUGUGAGGAUAUCAGCGCGUACGGGUUUCCGUAGUGUUUGAGAAGGCAUUUGGG
[1]
  apparent Kd: 16.6 nM
[2]
  apparent Kd: 29 nM

## UCCUCGGUACGAGGAUAUUCACGACGGUGUUCGGAAGAAGGCGUACAUGAGGAUCACCCAUGUCCGUCGAAAGGACUAACCGGG
[1]
  apparent Kd: 49 nM
[2]
  apparent Kd: 68.5 nM

## UCCUUACUGGUCAGGAUAUACAGUCGCGGGUGGGUGUAGAAGGGACAUGAGGAUCACCCAUGUACGUUGCAGCC
[1]
  apparent Kd: 40.6 nM
[2]
  apparent Kd: 40.9 nM

## UCCUUCUGUUGAGGAUAUGUAAGACAGCGGCUGCUAUGGCGACACGCUGAUACAGAAGGCAACAUGAGGAUCACCCAUGUUCAA
[1]
  apparent Kd: 19.2 nM
[2]
  apparent Kd: 145 nM

## UCGAAACAUGAGGAUCACCCAUGUGCUCACGACAUAGGAUAUACUAGCUCGAAGAGCUGCGUAGAAGGGUGAAGUG
[3]
  apparent Kd: 45.9 nM
[4]
  apparent Kd: 26.8 nM

## UCGACCAGCGCCAGUCGAACAUGAGGAUCACCCAUGUACUCCAGAAGGCCGCCCAAGAACGGAGUGGAGGAUAUGGAGGUUCUC
[3]
  apparent Kd: 37.7 nM
[4]
  apparent Kd: 33.2 nM

## UCGCGGGAGCAGAAGGGAUAGGCCUAUUGUCGUGGAGUCUAAACUUAACAUGAGGAUCACCCAUGUCAGGAUAUGCCCACGCGA
[1]
  apparent Kd: 9.89 nM
[2]
  apparent Kd: 10.5 nM

## UCGCGGGUGCAGAAGGGAUAGGCCUAUUGUCGUGGUGUCUAAACUUAACAUGAGGAUCACCCAUGUCAGGAUAUGCCCACGCGA
[1]
  apparent Kd: 11.6 nM
[2]
  apparent Kd: 13.5 nM

## UCGGACGUCGUAGGAUAUGUAGGAUAUUCCUACAUGAGGAUCACCCAUGUUGACAUGGAAGAAGGACAGAAGGACGAUGUCCAU
[3]
  apparent Kd: 192 nM
[4]
  apparent Kd: 4.7 nM

## UCGGCGCGAGGAUAUACGUUUGCUUUUUGGGAUCGUUGCGUACAUGAGGAUCACCCAUGUAGAAGGCGCGCCGC
[1]
  apparent Kd: 17.6 nM
[2]
  apparent Kd: 73.8 nM

## UCGGCGCGAGGAUAUACGUUUGCUUUUUUUCGUUUUUGUGUACAUGAGGAUCACCCAUGUAGAAGGCGCGCCGC
[1]
  apparent Kd: 15.2 nM
[2]
  apparent Kd: 22.4 nM

## UCGGGUUAUACAGGAUAUGUUUAGGAUAAUACAUGCAGUUAUUAAUUAAUGACAGAAGGGUAUACAUGAGGAUCACCCAUGUCA
[1]
  apparent Kd: 707 nM
[2]
  apparent Kd: 374 nM

## UCGUAACGAGGAUAUACAAGGGUCAGGCCCGCCUGACACACACAUGAGGAUCACCCAUGUAGAAGGUGUAGCGC
[1]
  apparent Kd: 19.4 nM
[2]
  apparent Kd: 18.4 nM

## UCGUACAUUCGAGGAUAUCGGUGAUAAAUAAUACGAGAAGGCGAUUGUGGGCAUAACGCCUUAGACAUGAGGAUCACCCAUGUA
[3]
  apparent Kd: 75.6 nM
[4]
  apparent Kd: 51.5 nM

## UCGUAUAAGGGCAUUACACAUGAGGAUCACCCAUGUACGUUAGAGGAUAUGCAUUUCAGUCGAACGUAGAAGGCUAGAGAAGGG
[1]
  apparent Kd: 117 nM
[2]
  apparent Kd: 100 nM

## UCGUCGUCAGGAUAUUUUGUAUUGCAGAUUUCGCAGUUGCCAAAGAAGGGACAUGAGGAUCACCCAUGUAGUCU
[1]
  apparent Kd: 32.6 nM
[2]
  apparent Kd: 42.2 nM

## UCGUGAAGGAUAGGAUAUGGACAUGAGGAUCACCCAUGUACAUGGGAAUGUAUACUGAAUUUGUACUAGAAGGGUUACAUAAAU
[1]
  apparent Kd: 49.8 nM
[2]
  apparent Kd: 36.6 nM

## UCGUUCCGUGUAGGAUAUUGGCCUUCUCUGGGCCGAGAAGGACAUGAGGAUCACCCAUGUAUGUUAUUAUCGCGCGUGGCGCAU
[1]
  apparent Kd: 26.9 nM
[2]
  apparent Kd: 84.9 nM

## UCUAGACAUGAGGAUCACCCAUGUCGAUAUGGCGCAGGAUAUCGGUACUCAUAGAGUACGCGAGAAGGGUGACUUC
[3]
  apparent Kd: 343 nM
[4]
  apparent Kd: 48.4 nM

## UCUAUGUAAGAGAAGGAGGACUUCAUGAGGAUCACCCAUGUGUUAGUACUUAGGAUAUUUGACAACAUGAGGAUCACCCAUGUC
[3]
  apparent Kd: 65.7 nM
[4]
  apparent Kd: 61.7 nM

## UCUCGACAUGAGGAUCACCCAUGUCAGGAUAUUGUGUUUGAGGUUUUUUACCUUUUGGCAAGAAGGGAUGUGUG
[1]
  apparent Kd: 27.5 nM
[2]
  apparent Kd: 28.9 nM

## UCUCGACAUGAGGAUCACCCAUGUCAGGAUAUUGUGUUUUGGGUUUUUUACCUUUUGGCAAGAAGGGAUGUGUG
[1]
  apparent Kd: 23 nM
[2]
  apparent Kd: 22.1 nM

## UCUGAUAUUCCCGUGCCUCCAACACAGGAUAUCCGUCACAACAUGAGGAUCACCCAUGUCCGGGAGGAGAAGGGUGUGGAGAGU
[3]
  apparent Kd: 91.3 nM
[4]
  apparent Kd: 21.5 nM

## UCUGCAUAGUCAGGAUAUGCAAAAUUUAUUUUCUUCGGAAAAUAAAUAACAUGAGGAUCACCCAUGUAGAAGGGACUGUGCAGA
[1]
  apparent Kd: 16.9 nM
[2]
  apparent Kd: 14.7 nM

## UCUGGUCGAGGAUAUACAUGAGGAUCACCCAUGUUGAUCAAGCGACUUCGGUCGCAAUGUAGAAGGCGACCAGA
[1]
  apparent Kd: 627 nM
[2]
  apparent Kd: 182 nM

## UCUUGACAUGAGGAUCACCCAUGUCAGGAUAUAGUAGGACAAAUAAAUAAAAGUUCUACUAGAAGGGACGUGGG
[1]
  apparent Kd: 20.4 nM
[2]
  apparent Kd: 26.7 nM

## UCUUUAUUUGUGAGGAUAUCGAUAAAAUGGAUUGUCGAGAAGGCACAUGAGGAUCACCCAUGUAUUGAACAGCA
[1]
  apparent Kd: 59.2 nM
[2]
  apparent Kd: 212 nM

## UGAAACUACGAGAAGGACAUGUGGUCCUUCAGUUACAUGAGGAUCACCCAUGUAGGAUAUCGUAGUUUCAGGAUCGUGAGAUCG
[1]
  apparent Kd: 34.7 nM
[2]
  apparent Kd: 10.4 nM

## UGAAAUCAUGUAGGAUAUGCAUGGCGAAGCUACGCAGAAGGACAUGAGGAUCACCCAUGUUCUGGCUACCGGAUACGGUGGCAA
[1]
  apparent Kd: 22 nM
[2]
  apparent Kd: 105 nM

## UGAAUCUAGUAAGGAUAUACACGAGAUACAAGUGUAGAAGGUACUUACAUGAGGAUCACCCAUGUAUACAUGGAUAAUAGAUAU
[3]
  apparent Kd: 291 nM
[4]
  apparent Kd: 182 nM

## UGAGCCGGCACUGAGGAUAUUCAUAUUAAAACAUGAGGAUCACCCAUGUAGGCCAGAAGGCCUUGGGAGAAGGCAGGUCGGCUCA
[3]
  apparent Kd: 403 nM
[4]
  apparent Kd: 20.6 nM

## UGAGCCUCGUGAGGAUAUACAUGAGGAUCACCCAUGUAAAUGAAAGAUAGCUCGAAACGAGCAAAGUAGAAGGCACGAGGCUCA
[1]
  apparent Kd: 17.1 nM
[2]
  apparent Kd: 27.1 nM

## UGAGCGACCACAGGAUAUACUCGGGAAGACCAAGUAGAAGGGUGGAAGAGCGUGCAGUGACAUGAGGAUCACCCAUGUGGUUGU
[3]
  apparent Kd: 143 nM
[4]
  apparent Kd: 97.3 nM

## UGAGCUUGUGUGAGGAUAUGAGUUCGGAAAUGAGCUUAGAAGGCACAUGAGGAUCACCCAUGUAAGCGAGUUCG
[1]
  apparent Kd: 72.2 nM
[2]
  apparent Kd: 74.7 nM

## UGAUACAUGAGGAUCUCCCAUGACAUGAGGAUCACCCAUGUGCAGGAUAUACGUGUGAUAAUAUAGUAGAAGGGCAGUCUAUGU
[1]
  apparent Kd: 189 nM
[2]
  apparent Kd: 248 nM

## UGAUACUAGGGAGGAUAUGGGAAGAUACAUGAGGAUCACCCAUGUUUAAGAAUGCCGAGAGGCAACUAGAAGGCCCUAGUACCU
[3]
  apparent Kd: 538 nM
[4]
  apparent Kd: 21.3 nM

## UGAUAGGACAGAGGAUAUACAGAUAGGAUCUACUAUCAAACAGUCCUUACAUGAGGAUCACCCAUGUAGAAGGCUGUCCUAUCU
[1]
  apparent Kd: 19.8 nM
[2]
  apparent Kd: 85.8 nM

## UGAUAGGACAGAGGAUAUACAGAUAGGAUCUACUAUCCUCCUUAAAUAACAUGAGGAUCACCCAUGUAGAAGGCUGUCCUAUCU
[1]
  apparent Kd: 26.5 nM
[2]
  apparent Kd: 182 nM
